Source: PMC6299426 (Theranostics, 2018)
Read-outs that look alike come from different tables or passages of the source. Marks after values point to notes of the source that are not given here.

What was measured:
[1] = test system: D-amino acid oxidase (DAAO); assay: D-serine oxidation by pure DAAO in vitro; format: biochemical; details: 89 μM, 15 min at 37 °C; control 13%
[2] = test system: carboxylesterase of the gut microbiota; format: biochemical, SD rats; details: without inhibitor 100%
Procedure, shortened: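 Carboxylesterase inhibitor BNPP (0.3, 0.9 or 3 mM) was added together with test compound (final 1 mg/mL) to pre-incubated pooled SD rat colon-content cultures. Incubation was anaerobic (N2) at 37 °C. Conversion was followed by C18 LC/MSn-IT-TOF.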

[3] = Identification of albiflorin metabolites in vivo; design: species or system ICR mice; details: after albiflorin administration
Procedure, shortened: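 Fecal metabolites were profiled by LC/MSn-IT-TOF. Feces were extracted with methanol (1/10, g/mL) by ultrasound for 30 min and centrifuged 10 min at 21100 ×g; 20 μL of supernatant was injected. Separation used a C18 column (250 × 4.6 mm, 5 μm) with a water/0.5% formic acid–methanol gradient at 0.8 mL/min over 45 min. Brain was sampled 2 h after oral dosing at 14 mg/kg, with analytes quantified by HPLC-MS/MS.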

[4] = test system: reserpine-induced acute depression model mice; assay: Body temperature in reserpine-induced acute depression model; format: in vivo, ICR mice; details: 7 days, 4 h after reserpine, model 34.55±0.25
[5] = test system: chronic stress-induced depression model rats; assay: Sugar preference test in chronic stress-induced depression model; format: in vivo, SD rats; details: 14 mg/kg orally, 14 days
Procedure, shortened: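 SD rats were exposed to multiple alternating stressors for 8 weeks; there were 6 groups of 10, including an unstressed control. Treatment lasted 14 days, and PGF rats stayed on antibiotics throughout. Sugar preference was tested on days 0 and 14. Data are mean ± standard deviation, analysed by two-way ANOVA and t-test.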

[6] = molecular target: D-amino acid oxidase (DAAO) (Mus musculus, UniProt P18894); assay: DAAO activity in mouse brain homogenate; format: biochemical, ICR mice; details: 5 and 10 μg/mL, 30 min at 37 °C
Procedure, shortened: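 Brains from ten ICR mice, killed by cervical dislocation, were rinsed in saline, blotted, weighed and homogenized in 2 volumes (v/w) saline. Test compounds at final 5 or 10 μg/mL were added and incubated 30 min at 37 °C. DAAO activity was measured by ELISA kit.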

[7] = test system: reserpine-induced acute depression model mice; assay: Out-circle rate in reserpine-induced acute depression model; format: in vivo, ICR mice; details: 7 days, in 15 s, model 20.0
[8] = test system: reserpine-induced acute depression model mice; assay: Tail suspension test in reserpine-induced acute depression model; format: in vivo, ICR mice; details: model group 140.6 ± 13.6 s
[9] = test system: reserpine-induced acute depression model mice; assay: Degree of ptosis in reserpine-induced acute depression model; format: in vivo, ICR mice; details: 7 days, 1 h after reserpine, scale 0-4, model 2.7

D-amino acid oxidase (DAAO) (Mus musculus, UniProt P18894), sequence (P18894 whole entry): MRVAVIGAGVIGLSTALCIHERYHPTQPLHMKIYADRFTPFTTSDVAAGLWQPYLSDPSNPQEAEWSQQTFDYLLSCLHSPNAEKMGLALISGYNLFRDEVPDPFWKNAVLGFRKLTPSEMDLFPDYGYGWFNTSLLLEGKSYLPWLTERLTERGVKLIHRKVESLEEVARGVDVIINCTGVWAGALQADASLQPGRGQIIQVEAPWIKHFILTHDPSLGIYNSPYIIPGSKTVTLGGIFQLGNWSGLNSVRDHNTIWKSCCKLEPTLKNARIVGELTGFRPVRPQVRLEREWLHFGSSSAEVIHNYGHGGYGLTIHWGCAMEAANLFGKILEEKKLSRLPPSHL

Compound: Cc1cc(C(=O)O)n[nH]1 [AS057278, reference compound]
- D-serine in DAAO system (%) [1]: 38%

Compound: O=[N+]([O-])c1ccc(OP(=O)(O)Oc2ccc([N+](=O)[O-])cc2)cc1 [BNPP, bis-p-nitrophenyl phosphate]
- Albiflorin conversion rate in presence of inhibitor ([2]; BNPP 0.3 mM): 82.7%
- Albiflorin conversion rate in presence of inhibitor ([2]; BNPP 0.9 mM): 51.5%
- Albiflorin conversion rate in presence of inhibitor ([2]; BNPP 3 mM): 11.3%

Compound: O=C(O)c1ccccc1 [benzoic acid, Benzoic acid]
- Where the metabolite was detected in mice [3]: detected in plasma, feces and brain
- Body temperature ([4]; 14 mg/kg): 35.23±0.40 ºC
- Sugar preference values vs depression group [5]: significantly higher
- Activity of DAAO in brain homogenate [6]: significantly inhibit
- Rate of out-circle ([7]; 14 mg/kg): 70.0 ^* %
- D-serine in DAAO system (%) [1]: 32%
- Immobility time in tail suspension test ([8]; 14 mg/kg for 7 days): 99.5 ± 10.1 s
- Mean score of ptosis ([9]; 14 mg/kg): 1.7 ^*

Compound: CNCCC(Oc1ccc(C(F)(F)F)cc1)c1ccccc1 (stereo not shown) [fluoxetine, reference compound]
- Body temperature ([4]; 10 mg/kg): 35.31±0.26 ºC
- Rate of out-circle ([7]; 10 mg/kg): 60.0%
- Immobility time in tail suspension test ([8]; 10 mg/kg for 7 days): 76.0 ± 17.8 s
- Mean score of ptosis ([9]; 10 mg/kg): 1.4 ^*

Compound: dihydroxylalbiflorin [M2]
- Where the metabolite was detected in mice [3]: only detected in the feces

Compound: glucuronic acid-conjugated albiflorin [M3]
- Where the metabolite was detected in mice [3]: only detected in the feces

Compound: hydroxylalbiflorin [M1]
- Where the metabolite was detected in mice [3]: only detected in the feces
